# Source: ChEMBL document CHEMBL1153624, “Cyclic phosphoramidates as prodrugs of 2'-C-methylcytidine” (Eur J Med Chem, 2009)
# Columns and labels:
# [1] = test system: Hepatitis C virus; test: Antiviral activity against HCV infected in human HuH7 cells by cell-based subgenomic replicon assay; assay type: functional, organism-based, Hepacivirus hominis, Huh-7
# How it was run: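 HCV subgenomic replicon assay in HUH-7 cells, run in 10% fetal cow serum. Cytotoxicity was read in parallel as the prodrug concentration reducing cell viability by 50%.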
# [2] = Metabolic stability in sc dosed hamster liver assessed as formation of 2'-C-methylcytidine triphosphate ((2R,3R,4R,5R)-5-(4-amino-2-oxopyrimidin-1(2H)-yl)-3,4-dihydroxy-4-methyltetrahydrofuran-2-yl)methyl tetrahydrogen triphosphate at 1.5 umol after 6 hrs; assay type: ADME, organism-based; details: cricetinae, in vivo
# How it was run: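 Hamsters received a single subcutaneous dose of compound formulated in PEG. Liver was collected at 6 h and intracellular 2'-C-methylcytidine triphosphate quantified as nmol/g tissue (LLOQ 0.2 nmol/g).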
# [3] = Cytotoxicity against human HuH7 cells assessed as cell viability; assay type: cell-based, Huh-7
# How it was run: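 Cytotoxicity measured in HUH-7 cells carrying the HCV subgenomic replicon. The value is the prodrug concentration that reduces cell viability by 50%.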
# [4] = Metabolic stability in po dosed hamster liver assessed as 2'-C-methylcytidine triphosphate ((2R,3R,4R,5R)-5-(4-amino-2-oxopyrimidin-1(2H)-yl)-3,4-dihydroxy-4-methyltetrahydrofuran-2-yl)methyl tetrahydrogen triphosphate level at 30.3 umol; assay type: ADME, organism-based; details: cricetinae, in vivo
# [5] = test system: Plasma; test: Stability in human plasma assessed as 2'-C-methylcytidine triphosphate ((2R,3R,4R,5R)-5-(4-amino-2-oxopyrimidin-1(2H)-yl)-3,4-dihydroxy-4-methyltetrahydrofuran-2-yl)methyl tetrahydrogen triphosphate level; assay type: ADME, cell-free
# How it was run: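 Prodrug stability was measured in human plasma and scored as the fraction of dose remaining over time: stable; 80% of dose left after 2 h; 30% left after 1 h; 0% left after 18 min.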
SMILES,"EC50 ([1]; Hepatitis C virus, Huh-7) [µM]",other results
CCC[C@H](NP1(=O)OC[C@H]2O[C@@H](n3ccc(N)nc3=O)[C@](C)(O)[C@@H]2O1)C(=O)OCC (mixture of isomers),> 20,
C[C@H](NP1(=O)OC[C@H]2O[C@@H](n3ccc(N)nc3=O)[C@](C)(O)[C@@H]2O1)C(=O)OC1CCCC1 (mixture of isomers),> 20,
COCCCOC(=O)[C@H](C)NP1(=O)OC[C@H]2O[C@@H](n3ccc(N)nc3=O)[C@](C)(O)[C@@H]2O1 (stereo in doubt; 16 S.E.),28,
CCCC(CCC)COC(=O)[C@H](C)NP1(=O)OC[C@H]2O[C@@H](n3ccc(N)nc3=O)[C@](C)(O)[C@@H]2O1 (stereo in doubt; 20 S.E.),14,
CCC(CC)COC(=O)[C@H](C)NP1(=O)OC[C@H]2O[C@@H](n3ccc(N)nc3=O)[C@](C)(O)[C@@H]2O1 (stereo partly specified),> 20,Activity [2]: 8.9 nmol/g
CCCCOC(=O)[C@H](C)NP1(=O)OC[C@H]2O[C@@H](n3ccc(N)nc3=O)[C@](C)(O)[C@@H]2O1 (stereo in doubt; 10 F.E.),,EC50 ([1]; huh-7): > 20 µM
CCCCCCCOC(=O)[C@H](C)NP1(=O)OC[C@H]2O[C@@H](n3ccc(N)nc3=O)[C@](C)(O)[C@@H]2O1 (stereo in doubt; 12 S.E.),10.5,Activity [2]: 5.9 nmol/g
CCOC(=O)[C@H](CC(C)C)NP1(=O)OC[C@H]2O[C@@H](n3ccc(N)nc3=O)[C@](C)(O)[C@@H]2O1 (stereo partly specified),> 50,
C[C@H](NP1(=O)OC[C@H]2O[C@@H](n3ccc(N)nc3=O)[C@](C)(O)[C@@H]2O1)C(=O)OC1CCCCC1 (stereo in doubt; 14 F.E.),> 20,
CC(C)[C@H](N)C(=O)O[C@@H]1[C@@H](CO)O[C@@H](n2ccc(N)nc2=O)[C@]1(C)O [VALOPICITABINE],7.6,CC50 [3]: > 100 µM; Activity [2]: < 0.2 nmol/g
CC(C)CCOC(=O)[C@H](C)NP1(=O)OC[C@H]2O[C@@H](n3ccc(N)nc3=O)[C@](C)(O)[C@@H]2O1 (stereo in doubt),> 20,
CCOC(=O)[C@H](C)N[P@@]1(=O)OC[C@H]2O[C@@H](n3ccc(N)nc3=O)[C@](C)(O)[C@@H]2O1,> 20,CC50 [3]: > 100 µM
CCOC(=O)[C@H](CC)NP1(=O)OC[C@H]2O[C@@H](n3ccc(N)nc3=O)[C@](C)(O)[C@@H]2O1 (stereo partly specified),5.6,Activity [4]: < 0.2 nmol/g; Stability [5]: Stable
C[C@H](NP1(=O)OC[C@H]2O[C@@H](n3ccc(N)nc3=O)[C@](C)(O)[C@@H]2O1)C(=O)OC1CCCCCC1 (stereo partly specified),> 10,Activity [2]: 10.3 nmol/g
COCCCOC(=O)[C@H](C)NP1(=O)OC[C@H]2O[C@@H](n3ccc(N)nc3=O)[C@](C)(O)[C@@H]2O1 (stereo in doubt; 16 F.E.),,EC50 ([1]; huh-7): > 20 µM
C[C@H](NP1(=O)OC[C@H]2O[C@@H](n3ccc(N)nc3=O)[C@](C)(O)[C@@H]2O1)C(=O)OC(C)(C)C (stereo partly specified),> 20,
CCCCOC(=O)[C@H](C)NP1(=O)OC[C@H]2O[C@@H](n3ccc(N)nc3=O)[C@](C)(O)[C@@H]2O1 (stereo in doubt; 10 S.E.),15,
CCCCCCOCCOC(=O)[C@H](C)NP1(=O)OC[C@H]2O[C@@H](n3ccc(N)nc3=O)[C@](C)(O)[C@@H]2O1 (stereo partly specified),14,Activity [2]: 2.6 nmol/g
CCCCCCCOC(=O)[C@H](C)NP1(=O)OC[C@H]2O[C@@H](n3ccc(N)nc3=O)[C@](C)(O)[C@@H]2O1 (stereo in doubt; 12 F.E.),,EC50 ([1]; huh-7): 15 µM
CCOC(=O)[C@H](C)N[P@]1(=O)OC[C@H]2O[C@@H](n3ccc(N)nc3=O)[C@](C)(O)[C@@H]2O1,4,CC50 [3]: > 100 µM
CCCC(CCC)COC(=O)[C@H](C)NP1(=O)OC[C@H]2O[C@@H](n3ccc(N)nc3=O)[C@](C)(O)[C@@H]2O1 (stereo in doubt; 20 F.E.),,EC50 ([1]; huh-7): > 20 µM
